Test results published in ChEMBL document CHEMBL1121388, “Analgesic narcotic antagonists. 2. 8-Alkymorphinan-6-ones” (J Med Chem, 1980).
Active and inactive are the calls of the source. The calls are words filed in the database; no cut-off is given here.

Legend:
Rattus norvegicus [1] = test: Effective dose was measured by using rat tail flick assay after subcutaneous administration; format: functional; conditions: sc
How it was run: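 Agonist activity in the rat heat-stimulus tail-flick test. Drug was given subcutaneously and rats were tested 20 min after dosing. Salts were dissolved in distilled H₂O; free bases were dissolved with dropwise 1 N HCl and then diluted. ED₅₀ or inactivity/lethality recorded at the dose indicated.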

Mus musculus [2] = test: The effective dose was measured by using mouse writhing assay after the compound administered subcutaneously.; format: functional; conditions: sc
How it was run: (§1)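 Analgesia in the mouse writhing test induced by acetic acid, with compound given subcutaneously. Salts were dissolved in distilled H₂O; free bases were dissolved by dropwise 1 N HCl and then diluted.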

Rattus norvegicus [3] = organism: Rattus norvegicus; test: Ratio of agonist to that of antagonist activity; format: functional
Rattus norvegicus [4] = test: The effective dose was measured by using rat tail flick assay after the compound administered intraperitoneally.; format: functional; conditions: ip
Rattus norvegicus [5] = test: The Effective dose was measured by using rat tail flick assay after the compound administered intraperitoneally at a dose of 25 umol/kg; IA means inactive at the given dose; format: functional, organism-based
Mus musculus [6] = test: The Effective dose was measured by using mouse writhing assay 5 min after the compound administered subcutaneously; format: functional; conditions: sc
Rattus norvegicus [7] = test: The %change in weight from day 0 to day1 after administering the compound at dose of 40 (mg/kg)/day in rat; format: functional
How it was run: (§2)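 Rat physical dependence liability study: drug infused at the stated mg/kg/day for 6 days, with saline-infused controls for 6 days. Body weight was recorded daily and expressed as % change from day 0 on days 1–4. Groups of 4–6 rats; values are means ±.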

Rattus norvegicus [8] = test: The %change in weight from day 0 to day 2 after administering the compound at dose of 40 (mg/kg)/day in rat; format: functional; how it was run: as §2
Rattus norvegicus [9] = test: The %change in weight from day 0 to day 4 after administering the compound at dose of 40 (mg/kg)/day in rat; format: functional; how it was run: as §2
Rattus norvegicus [10] = test: The %change in weight from day 0 to day 3 after administering the compound at dose of 40 (mg/kg)/day in rat; format: functional; how it was run: as §2
Mus musculus [11] = test: The Effective dose was measured by using mouse writhing assay after the compound administered subcutaneously at a dose of 25 umol/kg; IA means inactive at the given dose; format: functional, organism-based; how it was run: as §1
Mus musculus [12] = test: The Effective dose was measured by using mouse writhing assay after the compound administered subcutaneously at a dose of 22 umol/kg; IA means inactive at the given dose; format: functional, organism-based; how it was run: as §1

SMILES	ED50 (Mus musculus [2])	ED50 (Rattus norvegicus [4])	other results
COc1ccc2c3c1O[C@H]1[C@@H](O)C=C[C@H]4[C@@H](C2)N(C)CC[C@@]341 [CODEINE]	10.3 µmol/kg	–	ED50 (Rattus norvegicus [1]): 75 µmol/kg
CCC[C@@H]1CC(=O)CC23CCN(C)C(Cc4ccc(O)cc42)[C@@H]13 (stereo not given in full)	1.37 µmol/kg	–	ED50 (Rattus norvegicus [1]): 2.46 µmol/kg
Oc1ccc2c(c1)[C@@]13CCCC[C@@]1(O)[C@@H](C2)N(CC1CCC1)CC3 [BUTORPHANOL]	0.34 µmol/kg	2 µmol/kg	Ratio (Rattus norvegicus [3]): 0.17
C[C@@H]1CC(=O)CC23CCN(CC4CCC4)C(Cc4ccc(O)cc42)[C@@H]13 (stereo not given in full)	5.98 µmol/kg	12.8 µmol/kg	–
COc1ccc2c(c1)C13CCN(CC4CCC4)C(C2)[C@@H]1CCC(=O)C3 (stereo not given in full)	0.58 µmol/kg	–	ED50 (Rattus norvegicus [5]): inactive
CC[C@@H]1CC(=O)CC23CCN(C)C(Cc4ccc(OC)cc42)[C@@H]13 (stereo not given in full)	37 µmol/kg	–	ED50 (Rattus norvegicus [1]): > 28 µmol/kg
CCC[C@H]1CC(=O)CC23CCN(CC4CCC4)C(Cc4ccc(O)cc42)[C@H]13 (stereo not given in full)	1.06 µmol/kg	7.67 µmol/kg	–
Cl.O=C1CC[C@@H]2C3Cc4ccc(O)cc4C2(CCN3CC2CC2)C1 (stereo not given in full)	–	2.24 µmol/kg	Ratio (Rattus norvegicus [3]): 4; ED50 (Mus musculus [6]): 8.9 µmol/kg
COc1ccc2c(c1)C13CCN(CC4CC4)C(C2)[C@H]1[C@H](C)CC(=O)C3 (stereo not given in full)	> 80 µmol/kg	9 µmol/kg	–
CC[C@H]1CC(=O)CC23CCN(C)C(Cc4ccc(OC)cc42)[C@H]13 (stereo not given in full)	3.23 µmol/kg	–	ED50 (Rattus norvegicus [1]): 10.6 µmol/kg
C=CCN1CCC23CC(=O)CC(C)[C@H]2C1Cc1ccc(OC)cc13 (stereo not given in full)	3.47 µmol/kg	> 24 µmol/kg	–
C[C@@H]1CC(=O)CC23CCN(C)C(Cc4ccc(O)cc42)[C@@H]13 (stereo not given in full)	1.18 µmol/kg	–	ED50 (Rattus norvegicus [1]): 0.93 µmol/kg
C[C@H]1CC(=O)C[C@]23CCN(CC4CC4)[C@H](Cc4ccc(O)cc42)[C@H]13	10.2 µmol/kg	1.8 µmol/kg	Ratio (Rattus norvegicus [3]): 5.7
COc1ccc2c(c1)C13CCN(CC4CC4)C(C2)[C@H]1CCC(=O)C3 (stereo not given in full)	> 25 µmol/kg	3.6 µmol/kg	–
O=C(O)C(O)C(O)C(=O)O.Oc1ccc2c(c1)[C@@]13CCCC[C@@]1(O)[C@@H](C2)N(CC1CCC1)CC3 [BUTORPHANOL TARTRATE]	–	–	Change (Rattus norvegicus [7]): -6.6%; Change (Rattus norvegicus [8]): -3.1%; Change (Rattus norvegicus [9]): 2.2%; Change (Rattus norvegicus [10]): 0.9%
O=C1CC[C@@H]2C3Cc4ccc(O)cc4C2(CCN3CC2CCC2)C1 (stereo not given in full)	2.6 µmol/kg	13.8 µmol/kg	–
CC[C@@H]1CC(=O)CC23CCN(CC4CC4)C(Cc4ccc(OC)cc42)[C@@H]13 (stereo not given in full)	–	1.64 µmol/kg	ED50 (Mus musculus [11]): inactive
COc1ccc2c(c1)C13CCN(CC4CCC4)C(C2)[C@@H]1[C@@H](C)CC(=O)C3.Cl (stereo not given in full)	1.38 µmol/kg	16.4 µmol/kg	Ratio (Rattus norvegicus [3]): 0.08
CC[C@H]1CC(=O)CC23CCN(CC4CCC4)C(Cc4ccc(O)cc42)[C@H]13.Cl (stereo not given in full)	–	0.82 µmol/kg	Ratio (Rattus norvegicus [3]): 0.65; ED50 (Mus musculus [6]): 0.54 µmol/kg
O=C1CC[C@H]2C3Cc4ccc(O)cc4C2(CCN3CC2CC2)C1 (stereo not given in full)	3.28 µmol/kg	7.4 µmol/kg	Ratio (Rattus norvegicus [3]): 0.44
CC[C@@H]1CC(=O)CC23CCN(CC4CCC4)C(Cc4ccc(O)cc42)[C@@H]13 (stereo not given in full)	> 24 µmol/kg	11.6 µmol/kg	–
COc1ccc2c(c1)C13CCN(C)C(C2)[C@H]1CCC(=O)C3 (stereo not given in full)	5.54 µmol/kg	–	ED50 (Rattus norvegicus [1]): > 70 µmol/kg
CN1CCC23CC(=O)CC[C@@H]2C1Cc1ccc(O)cc13 (stereo not given in full)	0.75 µmol/kg	–	ED50 (Rattus norvegicus [1]): 1.33 µmol/kg
C=CCN1CCC23CC(=O)CC(C)[C@H]2C1Cc1ccc(O)cc13 (stereo not given in full)	> 25 µmol/kg	0.65 µmol/kg	–
CCC[C@@H]1CC(=O)CC23CCN(CC4CC4)C(Cc4ccc(OC)cc42)[C@@H]13 (stereo not given in full)	–	6.4 µmol/kg	ED50 (Mus musculus [12]): inactive
O=C1CC[C@H]2C3Cc4ccc(O)cc4C2(CCN3CC2CCC2)C1 (stereo not given in full)	0.047 µmol/kg	–	ED50 (Rattus norvegicus [5]): inactive
